Laboratory results reported in PMC2923816 (Bioorganic & medicinal chemistry letters, 2010).
Where two headings read alike, the source gives them in different places.

Assays:
[1] = target: T1, human haspin kinase (Homo sapiens, UniProt Q8TF76); experiment: haspin kinase TR-FRET assay; type: biochemical
T1 sequence (Q8TF76 1-798): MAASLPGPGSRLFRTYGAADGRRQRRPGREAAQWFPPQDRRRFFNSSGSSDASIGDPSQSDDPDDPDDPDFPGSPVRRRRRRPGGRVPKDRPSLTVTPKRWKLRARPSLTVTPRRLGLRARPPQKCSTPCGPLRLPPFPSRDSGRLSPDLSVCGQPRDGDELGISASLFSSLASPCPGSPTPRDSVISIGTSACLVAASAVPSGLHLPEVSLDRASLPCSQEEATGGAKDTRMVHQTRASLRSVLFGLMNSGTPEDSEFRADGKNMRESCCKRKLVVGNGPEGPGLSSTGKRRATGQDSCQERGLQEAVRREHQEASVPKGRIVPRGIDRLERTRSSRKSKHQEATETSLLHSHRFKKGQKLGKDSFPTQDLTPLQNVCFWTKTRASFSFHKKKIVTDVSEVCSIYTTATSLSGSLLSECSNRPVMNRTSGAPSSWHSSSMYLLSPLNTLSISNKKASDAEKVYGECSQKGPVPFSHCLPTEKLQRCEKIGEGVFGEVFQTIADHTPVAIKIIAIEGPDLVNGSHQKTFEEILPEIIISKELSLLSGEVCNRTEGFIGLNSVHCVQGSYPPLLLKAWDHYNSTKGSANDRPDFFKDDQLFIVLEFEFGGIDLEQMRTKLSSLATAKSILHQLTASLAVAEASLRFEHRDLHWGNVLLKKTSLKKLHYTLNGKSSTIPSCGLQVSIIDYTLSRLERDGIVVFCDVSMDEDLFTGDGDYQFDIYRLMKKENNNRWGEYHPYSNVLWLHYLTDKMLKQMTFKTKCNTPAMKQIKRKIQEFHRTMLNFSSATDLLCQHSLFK
Outline: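 Human haspin activity measured by TR-FRET at varying test compound concentrations to give IC50, using the HTS format: histone H3 peptide substrate, with phosphorylated product (H3T3ph) detected by a europium-labelled phosphospecific monoclonal antibody. For the selectivity ratio, DYRK2 was assayed by 33P incorporation into Woodtide peptide with human N-terminal GST-fused DYRK2 and γ33P-ATP.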

[2] = target: T2, human DYRK2 (Homo sapiens, UniProt Q92630); experiment: DYRK2 kinase 33P-incorporation into Woodtide peptide; type: biochemical; settings: read-out: IC50 DYRK2, Woodtide substrate
T2 sequence (Q92630 1-601): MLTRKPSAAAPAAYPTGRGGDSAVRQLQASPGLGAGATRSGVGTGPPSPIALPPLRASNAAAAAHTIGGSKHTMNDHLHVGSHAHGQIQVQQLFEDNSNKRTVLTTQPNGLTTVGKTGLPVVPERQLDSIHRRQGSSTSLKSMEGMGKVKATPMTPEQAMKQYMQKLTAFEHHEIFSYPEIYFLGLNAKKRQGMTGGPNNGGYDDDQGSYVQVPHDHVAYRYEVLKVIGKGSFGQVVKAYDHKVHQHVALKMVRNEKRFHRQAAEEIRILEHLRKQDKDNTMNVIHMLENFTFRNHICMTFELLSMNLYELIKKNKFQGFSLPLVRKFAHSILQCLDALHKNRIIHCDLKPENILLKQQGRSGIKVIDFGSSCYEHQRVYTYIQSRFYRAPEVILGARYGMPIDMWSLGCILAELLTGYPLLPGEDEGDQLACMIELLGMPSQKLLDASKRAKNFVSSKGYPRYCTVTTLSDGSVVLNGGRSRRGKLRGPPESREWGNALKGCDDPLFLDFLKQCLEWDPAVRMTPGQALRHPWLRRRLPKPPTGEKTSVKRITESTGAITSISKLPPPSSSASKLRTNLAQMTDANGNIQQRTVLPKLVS

[3] = read-out: IC50 haspin, TR-FRET assay

Compound | IC50 [1, 3] | selectivity for haspin over DYRK2 ([1]; ratio of IC50 values) | IC50 ([1]; read-out: haspin IC50) | IC50 [2]
COc1ccc2nc3ccc(OC)cc3c(SCCCN3C(=O)c4ccccc4C3=O)c2c1 [Compound 41] | 2100 nM |  |  | 
COc1ccc2nc3ccc(Cl)cc3c(SCCCN)c2c1 [Compound 33] | 55 nM | 180 fold | < 60 nM | 9900 nM
